PMC5388449 (Journal of electroanalytical chemistry (Lausanne, …, 2016)
Like-named read-outs stand apart in the source and are kept apart here.

Experiments:
Con A [1] = settings: ITC, depending on ligand density on nanoparticles surface; cited from earlier work
peanut agglutinin (PNA) = molecular target: T1, peanut agglutinin (PNA) (Arachis hypogaea, UniProt P02872); experiment: EIS negative control: PNA exposed to SAMs of thiolated mannosides on gold wire; format: binding; settings: single-component SAM of Man-C8-SH on gold wire, 0.5 μM PNA
T1 sequence (P02872 24-273): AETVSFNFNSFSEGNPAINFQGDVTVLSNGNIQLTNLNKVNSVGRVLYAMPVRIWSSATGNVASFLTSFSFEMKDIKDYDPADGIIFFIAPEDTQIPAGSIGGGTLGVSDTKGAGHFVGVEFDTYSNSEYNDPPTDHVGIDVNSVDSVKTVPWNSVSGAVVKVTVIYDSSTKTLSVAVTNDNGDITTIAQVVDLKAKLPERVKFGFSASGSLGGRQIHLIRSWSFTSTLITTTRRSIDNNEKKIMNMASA
Method in brief: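 Gold wires cleaned in nitric acid, then 0.5 M NaBH4 for 17 h. SAMs formed from thiolated mannoside, alone or with TEG-SH (1.0 mM total in methanol), 17 h at room temperature. Lectin in 10 mM Tris pH 7.4 with 0.1 M NaCl, 1 mM CaCl2, 1 mM MnCl2; 1 h at room temperature, then rinsed. EIS run at 5.0 mm exposed wire in 5 mM 1:1 ferri/ferrocyanide in 10 mM Tris pH 7.4, 100 kHz–1 Hz, 0.22 V vs Ag/AgCl. Rct obtained by Randles-circuit fit of Nyquist plots.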

Concanavalin A (Con A) = Concanavalin A (Con A) (Canavalia ensiformis, UniProt P02866); experiment: biochemical; format: binding, Canavalia ensiformis (Jack Bean); settings: for ΔRct (Rct after Con A immobilization – Rct before): single-component SAM on gold wire
Con A [2] = settings: SPR, cited from earlier work
Con A [3] = settings: QCM, cited from earlier work
Con A [4] = settings: ITC, in solution; cited from earlier work

Compound | Kd (Concanavalin A (Con A)) [nM] | Hill coefficient (Concanavalin A (Con A)) | LOD (Concanavalin A (Con A)) [nM] | other results
dimannose |  |  |  | Kd (Con A [1]): 35 to 175 nM
OC[C@H]1O[C@H](OCCCCCCCCS)[C@@H](O)[C@@H](O)[C@@H]1O [A, 8-mercaptooctyl α-D-mannopyranoside] | 70 ± 19 |  |  | increase in Rct value (peanut agglutinin (PNA)): negligible increase; ΔRct (Concanavalin A (Con A); mixed SAM 1:4 Man-C8-SH/TEG-SH on gold wire, 0.5 μM Con A, 1 h): 495 ± 15 Ω; ΔRct (Rct after Con A immobilization – Rct before) (Concanavalin A (Con A); 0.5 μM Con A, 1 h): 299 ± 51 Ω
OC[C@H]1OC(O)[C@@H](O)[C@@H](O)[C@@H]1O (stereo partly shown) [mannose] |  |  |  | Kd (Con A [2]; mannose functionalized on a gold surface, multivalent interactions): 78 nM; Kd (Con A [2]; mannose–Con A interaction): 135 to 400 nM; Kd (Con A [3]; 1:2 binding of Con A to mannose): 71 nM; Kd (Con A [3]; mannose–Con A interaction): 250 to 400 nM
OCCOCCOCCS [TEG-SH, 8-mercapto-3,6-dioxaoctanol, reference compound] |  |  |  | ΔRct (Rct after Con A immobilization – Rct before) (Concanavalin A (Con A); 0.5 μM Con A, 1 h): 63 ± 13 Ω
OC[C@H]1O[C@H](OC[C@H]2O[C@H](OCCCCCCCCS)[C@@H](O)[C@@H](O)[C@@H]2O[C@H]2O[C@H](CO)[C@@H](O)[C@H](O)[C@@H]2O)[C@@H](O)[C@@H](O)[C@@H]1O [E, 8-Mercaptooctyl 4,6-di-O-(α-D-mannopyranosyl)-α-D-mannopyranoside] | 81 ± 31 | 0.50 ± 0.06 | 11 | 
OC[C@H]1O[C@H](OC[C@H]2O[C@H](OCCCCCCCCS)[C@@H](O)[C@@H](O)[C@@H]2O)[C@@H](O)[C@@H](O)[C@@H]1O [C, 8-Mercaptooctyl 6-O-(α-D-mannopyranosyl)-α-D-mannopyranoside] | 14 ± 4 | 0.73 ± 0.17 | 6 | 
OC[C@H]1O[C@H](OC[C@H]2O[C@H](OCCCCCCCCS)[C@@H](O)[C@@H](O[C@H]3O[C@H](CO)[C@@H](O)[C@H](O)[C@@H]3O)[C@@H]2O)[C@@H](O)[C@@H](O)[C@@H]1O [D, 8-Mercaptooctyl 3,6-di-O-(α-D-mannopyranosyl)-α-D-mannopyranoside] | 30 ± 5 | 0.55 ± 0.05 | 13 | 
CO[C@H]1O[C@H](CO)[C@@H](O)[C@H](O)[C@@H]1O [methyl α-D-mannopyranoside] |  |  |  | Ka (Con A [4]): 0.82 × 10^4; Kd (Con A [4]): 122000 nM
OC[C@H]1O[C@H](O[C@@H]2[C@H](O)[C@@H](OCCCCCCCCS)O[C@H](CO)[C@H]2O)[C@@H](O)[C@@H](O)[C@@H]1O [B, 8-Mercaptooctyl 3-O-(α-D-mannopyranosyl)-α-D-mannopyranoside] | 75 ± 20 |  |  | 
